Test results: ChEMBL document CHEMBL4680153, “New Spisulosine Derivative promotes robust autophagic response to cancer cells” (Eur J Med Chem, 2020)
Activity calls are given as the source filed them. No cut-off for these calls is given here.

What was measured:
MCF7 = experiment: Antiproliferative activity against human MCF7 cells assessed as reduction in cell growth at 10 uM incubated for 48 hrs by SRB assay relative to control; assay type: functional
Method in brief: (§1)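 Early-passage cells plated at 40% confluency and left overnight, then exposed to 10 μM compound for 48 h. Growth was measured by sulforhodamine B staining, with absorbance at 510 nm. Percent growth inhibition was calculated against untreated cells.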

MDA-MB-231 = experiment: Antiproliferative activity against human MDA-MB-231 cells assessed as reduction in cell growth at 10 uM incubated for 48 hrs by SRB assay relative to control; assay type: functional; method in brief: as §1
DLD-1 [1] = experiment: Antiproliferative activity against human DLD-1 cells assessed as reduction in cell growth at 10 uM incubated for 48 hrs by SRB assay relative to control; assay type: functional; method in brief: as §1
HT-29 = experiment: Antiproliferative activity against human HT-29 cells assessed as reduction in cell growth at 10 uM incubated for 48 hrs by SRB assay relative to control; assay type: functional; method in brief: as §1
A549 = experiment: Antiproliferative activity against human A549 cells assessed as reduction in cell growth at 10 uM incubated for 48 hrs by SRB assay relative to control; assay type: functional; method in brief: as §1
NCI-H358 = experiment: Antiproliferative activity against human NCI-H358 cells assessed as reduction in cell growth at 10 uM incubated for 48 hrs by SRB assay relative to control; assay type: functional; method in brief: as §1
PC-3 = experiment: Cytotoxicity against human PC-3 cells assessed as reduction in cell viability incubated for 48 hrs by MTT assay; assay type: functional, cell-based; details: PC-3, 48 h
LNCaP = experiment: Cytotoxicity against human LNCaP cells assessed as reduction in cell viability incubated for 48 hrs by MTT assay; assay type: functional, cell-based
KB = experiment: Cytotoxicity against human KB cell; assay type: functional, cell-based
HCT-116 = experiment: Cytotoxicity against human HCT-116 cell; assay type: functional, cell-based
HL-60 = experiment: Cytotoxicity against human HL-60 cell; assay type: functional, cell-based
DLD-1 [2] = experiment: Induction of apoptosis in human DLD-1 cells assessed as viable cells at 7.5 uM incubated for 18 hrs by Annexin V-FITC and propidium iodide staining based flow cytometry analysis (reference value: 85.2 %); assay type: functional; details: read-out: Activity
DLD-1 [3] = experiment: Induction of apoptosis in human DLD-1 cells assessed as early apoptotic cells at 7.5 uM incubated for 18 hrs by Annexin V-FITC and propidium iodide staining based flow cytometry analysis (reference value: 4.95 %); assay type: functional
DLD-1 [4] = experiment: Induction of apoptosis in human DLD-1 cells assessed as late apoptotic cells at 7.5 uM incubated for 18 hrs by Annexin V-FITC and propidium iodide staining based flow cytometry analysis (reference value: 5.7 %); assay type: functional
DLD-1 [5] = experiment: Induction of apoptosis in human DLD-1 cells assessed as necrotic cells at 7.5 uM incubated for 18 hrs by Annexin V-FITC and propidium iodide staining based flow cytometry analysis (reference value: 4.1 %); assay type: functional
DLD-1 [6] = experiment: Induction of apoptosis in human DLD-1 cells assessed as increase in PARP cleavage at 5 to 7.5 uM by Western blot analysis; assay type: functional, cell-based; details: dose 5-7.5 µM
Method in brief: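 DLD-1 cells were treated at 7.5 μM for 18 h and lysed in NP-40 buffer containing protease and phosphatase inhibitors. Protein was quantified by BCA, and equal amounts were run on 15% SDS-PAGE and transferred to PVDF. Cleaved PARP was probed and detected by enhanced chemiluminescence.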

DLD-1 [7] = experiment: Induction of autophagy in human DLD-1 cells assessed as reduction in cell viability at 7.5 uM incubated for 24 hrs in presence of Bafilomycin-A1 by crystal violet staining based phase contrast microscopic analysis; assay type: functional

CCCCCCCCCCCCCC[C@H](O)[C@H](CN1CCSCC1)NC(=O)OC(C)(C)C
inhibition at 10 µM (MCF7): 30.2% | inhibition at 10 µM (MDA-MB-231): 6.84% | inhibition at 10 µM (DLD-1 [1]): 32.4% | inhibition at 10 µM (HT-29): 12% | inhibition at 10 µM (A549): 32% | inhibition at 10 µM (NCI-H358): 10.8%

CCCCCCCCCCCCCC[C@H](OCOC)[C@H](CN1CCN(C)CC1)NC(=O)OC(C)(C)C
inhibition at 10 µM (MCF7): 28% | inhibition at 10 µM (MDA-MB-231): 24% | inhibition at 10 µM (DLD-1 [1]): 31.9% | inhibition at 10 µM (A549): 18.2% | inhibition at 10 µM (NCI-H358): 18.9%

CCCCCCCCCCCCCC[C@H](O)[C@H](CN(CC)CC)NC(=O)OC(C)(C)C
inhibition at 10 µM (MCF7): 18.7% | inhibition at 10 µM (MDA-MB-231): -1.45% | inhibition at 10 µM (DLD-1 [1]): 14.7% | inhibition at 10 µM (A549): 18.5% | inhibition at 10 µM (NCI-H358): 8.37%

CCCCCCCCCCCCCC[C@H](OCOC)[C@H](CN(C(C)C)C(C)C)NC(=O)OC(C)(C)C
inhibition at 10 µM (MCF7): 26.9% | inhibition at 10 µM (MDA-MB-231): 31% | inhibition at 10 µM (DLD-1 [1]): 53.9% | inhibition at 10 µM (HT-29): 19.9% | inhibition at 10 µM (A549): 22.6% | inhibition at 10 µM (NCI-H358): 26.6%

CCCCCCCCCCCCCC[C@H](O)[C@H](Cc1ccc(OC)cc1)NC(=O)OC(C)(C)C
inhibition at 10 µM (MCF7): 8.77% | inhibition at 10 µM (MDA-MB-231): -16.5% | inhibition at 10 µM (DLD-1 [1]): 27.9% | inhibition at 10 µM (HT-29): -7.41% | inhibition at 10 µM (A549): 23.4% | inhibition at 10 µM (NCI-H358): 6.37%

CCCCCCCCCCCCCCC[C@@H](O)[C@H](C)N
IC50 (PC-3): 1000 nM | IC50 (LNCaP): 1000 nM | IC50 (KB): 100 nM | IC50 (HCT-116): 100 nM | IC50 (HL-60): 100 nM | viability at 7.5 µM (DLD-1 [2]): 78% | Activity (DLD-1 [3]): 14.2% | Activity (DLD-1 [4]): 3.4% | Activity (DLD-1 [5]): 4.2% | Activity (DLD-1 [6]): Active | Activity (DLD-1 [7]): Active

COc1cccc2c1C(=O)c1c(O)c3c(c(O)c1C2=O)C[C@@](O)(C(=O)CO)C[C@@H]3O[C@H]1C[C@H](N)[C@H](O)[C@H](C)O1 [DOXORUBICIN]
inhibition at 10 µM (MCF7): 88.5% | inhibition at 10 µM (MDA-MB-231): 80.2% | inhibition at 10 µM (DLD-1 [1]): 76.7% | inhibition at 10 µM (HT-29): 78.4% | inhibition at 10 µM (A549): 80.2% | inhibition at 10 µM (NCI-H358): 77.5%

CCCCCCCCCCCCCC[C@H](OCOC)[C@H](CN1CCSCC1)NC(=O)OC(C)(C)C
inhibition at 10 µM (MCF7): 24% | inhibition at 10 µM (MDA-MB-231): 4.73% | inhibition at 10 µM (DLD-1 [1]): 58.5% | inhibition at 10 µM (HT-29): 8.57% | inhibition at 10 µM (A549): 29.9% | inhibition at 10 µM (NCI-H358): 22.7%

CCCCCCCCCCCCCC[C@H](OCOC)[C@H](CO[Si](c1ccccc1)(c1ccccc1)C(C)(C)C)NC(=O)OC(C)(C)C
inhibition at 10 µM (MCF7): -7.95% | inhibition at 10 µM (MDA-MB-231): -28% | inhibition at 10 µM (DLD-1 [1]): -14.6% | inhibition at 10 µM (HT-29): -18.8% | inhibition at 10 µM (A549): 15.1% | inhibition at 10 µM (NCI-H358): -2.89%

CCCCCCCCCCCCCC[C@H](OCOC)[C@H](CN1CCCCC1)NC(=O)OC(C)(C)C
inhibition at 10 µM (MCF7): 27.3% | inhibition at 10 µM (MDA-MB-231): 9.84% | inhibition at 10 µM (DLD-1 [1]): 43.7% | inhibition at 10 µM (HT-29): 14.2% | inhibition at 10 µM (A549): 19% | inhibition at 10 µM (NCI-H358): 15.2%

CCCCCCCCCCCCCC[C@H](O)[C@H](CO[Si](c1ccccc1)(c1ccccc1)C(C)(C)C)NC(=O)OC(C)(C)C
inhibition at 10 µM (MCF7): 2.79% | inhibition at 10 µM (MDA-MB-231): -37.5% | inhibition at 10 µM (DLD-1 [1]): 10.4% | inhibition at 10 µM (HT-29): -14.4% | inhibition at 10 µM (A549): 14.6% | inhibition at 10 µM (NCI-H358): 3.11%

CCCCCCCCCCCCCC[C@H](O)[C@H](CN(C(C)C)C(C)C)NC(=O)OC(C)(C)C
inhibition at 10 µM (MCF7): 25.3% | inhibition at 10 µM (MDA-MB-231): -1.17% | inhibition at 10 µM (DLD-1 [1]): 34.8% | inhibition at 10 µM (HT-29): 11.6% | inhibition at 10 µM (A549): 22.9% | inhibition at 10 µM (NCI-H358): 11.3%

CCCCCCCCCCCCCC[C@H](O)[C@H](CN(CCCC)CCCC)NC(=O)OC(C)(C)C
inhibition at 10 µM (MCF7): 21.5% | inhibition at 10 µM (MDA-MB-231): -9.61% | inhibition at 10 µM (DLD-1 [1]): 23.4% | inhibition at 10 µM (HT-29): 9.83% | inhibition at 10 µM (A549): 30% | inhibition at 10 µM (NCI-H358): 9.4%

CC(C)(C)OC(=O)N[C@H](CO)CO[Si](c1ccccc1)(c1ccccc1)C(C)(C)C
inhibition at 10 µM (MCF7): 28.3% | inhibition at 10 µM (MDA-MB-231): 32.3% | inhibition at 10 µM (DLD-1 [1]): 73.5% | inhibition at 10 µM (HT-29): 46.2% | inhibition at 10 µM (A549): 25.4% | inhibition at 10 µM (NCI-H358): 53.4%

CCCCCCCCCCCCCC[C@H](OCOC)[C@H](CO)NC(=O)OC(C)(C)C
inhibition at 10 µM (MCF7): 10.2% | inhibition at 10 µM (MDA-MB-231): -5.67% | inhibition at 10 µM (DLD-1 [1]): 54.8% | inhibition at 10 µM (HT-29): 22% | inhibition at 10 µM (A549): 25.9% | inhibition at 10 µM (NCI-H358): 18.4%

CCCCCCCCCCCCCC[C@H](OCOC)[C@H](CN(CC)CC)NC(=O)OC(C)(C)C
inhibition at 10 µM (MCF7): 25.2% | inhibition at 10 µM (MDA-MB-231): 0.84% | inhibition at 10 µM (DLD-1 [1]): 46.2% | inhibition at 10 µM (HT-29): -3.21% | inhibition at 10 µM (A549): 27.5% | inhibition at 10 µM (NCI-H358): 14.9%

CCCCCCCCCCCCCC[C@H](OCOC)[C@H](CN(CCCC)CCCC)NC(=O)OC(C)(C)C
inhibition at 10 µM (MCF7): 27.1% | inhibition at 10 µM (MDA-MB-231): 22.3% | inhibition at 10 µM (DLD-1 [1]): 56% | inhibition at 10 µM (HT-29): 15% | inhibition at 10 µM (A549): 42.2% | inhibition at 10 µM (NCI-H358): 25.1%
